As a reminder, the pIC50 is the negative decadic logarithm of the IC50, by convention in mol/L.

pIC50: −log10 of the molar value.

The subject of one assay is CCRF-CEM. Briefly: Cytoprotective effect in human CEM cells assessed as reduction of diethyl maleate-induced oxidative stress measured cell viability at 5 uM incubated for 17 hrs prior to diethyl maleate challenge measured after 6 hrs by trypan blue exclusion assay relative to untreated control. In kind it is functional. In short, it runs like this: (§1)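 CEM cells seeded at 5 × 10⁵ cells/mL with compound and held 17 h at 37 °C, 5% CO₂. Oxidative stress then induced with 5 mM DEM for 6 h. Viability counted on a hemocytometer by 0.4% trypan blue exclusion and expressed as percent of untreated control (untreated = 100%). Means ± S.E.M., n = 3.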
Turning to `COC1=C(OC)C(=O)C(CCCCCCCCC(C)(C)C)=C(C)C1=O`, the Activity is on record as 93%.
As for `CCCCCCCCCCCCCCCC1=C(C)C(=O)C(OC)=C(OC)C1=O`, the Activity was 94%.
On to `CCCCCCCCCCC1=C(C)C(=O)C(OC)=C(OC)C1=O` [DECYLUBIQUINONE], for which the Activity is 87%.

A further assay has as its system CCRF-CEM. Briefly: Cytoprotective effect in human CEM cells assessed as reduction of diethyl maleate-induced oxidative stress measured cell viability at 1 uM incubated for 17 hrs prior to diethyl maleate challenge measured after 6 hrs by trypan blue exclusion assay relative to untreated control. In kind it is functional. Put shortly: as §1
In the case of `COC1=C(OC)C(=O)C(CCCCCCCCC(C)(C)C)=C(C)C1=O`, the Activity stood at 72%.
In the case of `CCCCCCCCCCCCCCCC1=C(C)C(=O)C(OC)=C(OC)C1=O`, the Activity was 90%.
In the case of `CCCCCCCCCCC1=C(C)C(=O)C(OC)=C(OC)C1=O` [DECYLUBIQUINONE], the Activity is given as 79%.

The subject of a further assay is CCRF-CEM. Briefly: Cytoprotective effect in human CEM cells assessed as reduction of diethyl maleate-induced oxidative stress measured cell viability at 0.5 uM incubated for 17 hrs prior to diethyl maleate challenge measured after 6 hrs by trypan blue exclusion assay relative to untreated control. The assay is classed as functional. Put shortly:
as §1
As for `COC1=C(OC)C(=O)C(CCCCCCCCC(C)(C)C)=C(C)C1=O`, the Activity stood at 43%.
Still for that read-out and setting: the same measure for `CCCCCCCCCCCCCCCC1=C(C)C(=O)C(OC)=C(OC)C1=O`: 87%; for `CCCCCCCCCCC1=C(C)C(=O)C(OC)=C(OC)C1=O` [DECYLUBIQUINONE]: 62%.

In the next assay the test system is CCRF-CEM. The assay can be described thus: Cytoprotective effect in human CEM cells assessed as reduction of diethyl maleate-induced oxidative stress measured cell viability at 0.1 uM incubated for 17 hrs prior to diethyl maleate challenge measured after 6 hrs by trypan blue exclusion assay relative to untreated control. In kind it is functional. In short, it runs like this:
as §1
In the case of `COC1=C(OC)C(=O)C(CCCCCCCCC(C)(C)C)=C(C)C1=O`, the Activity came to 9%.
Regarding `CCCCCCCCCCCCCCCC1=C(C)C(=O)C(OC)=C(OC)C1=O`, the Activity came out at 82%.
Consider `CCCCCCCCCCC1=C(C)C(=O)C(OC)=C(OC)C1=O` [DECYLUBIQUINONE], for which the Activity was determined as 69%.

The test system of another assay is CCRF-CEM. The assay can be described thus: Blockade of diethyl maleate-induced mitochondrial membrane potential collapse in human CEM cells assessed as cells with intact mitochondrial membrane potential at 1 uM incubated for 16 hrs prior to diethyl maleate challenge measured after 120 mins by TMRM-based flow cytometric analysis (reference value: 12%). The assay is classed as functional. Put shortly: (§2)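 Pretreatment: CEM cells (5 × 10⁵) with or without compound for 16 h, then 5 mM DEM for 120 min. Cells washed and resuspended in PBS with glucose, stained with 250 nM TMRM for 15 min at 37 °C in the dark, washed, and read at once by flow cytometry (488 nm excitation, FL2-H). 10,000 events per run. Percentage of cells with intact potential taken from the top-right quadrant. FCCP served as depolarized control. Means ± SEM of three independent experiments in duplicate.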
(A flow cytometer gives signals particle by particle.)
`COC1=C(OC)C(=O)C(CCCCCCCCC(C)(C)C)=C(C)C1=O`: the Activity was 85%.
Consider `CCCCCCCCCCCCCCCC1=C(C)C(=O)C(OC)=C(OC)C1=O`, for which the Activity was determined as 92%.
Same read-out and setting: the result for `CCCCCCCCCCC1=C(C)C(=O)C(OC)=C(OC)C1=O` [DECYLUBIQUINONE] reads 88%.

The next assay relates to CCRF-CEM. Briefly: Blockade of diethyl maleate-induced mitochondrial membrane potential collapse in human CEM cells assessed as cells with intact mitochondrial membrane potential at 0.5 uM incubated for 16 hrs prior to diethyl maleate challenge measured after 120 mins by TMRM-based flow cytometric analysis (reference value: 12%). The assay is classed as functional. Put shortly:
as §2
For `COC1=C(OC)C(=O)C(CCCCCCCCC(C)(C)C)=C(C)C1=O`, the Activity turned out to be 70%.
Consider `CCCCCCCCCCCCCCCC1=C(C)C(=O)C(OC)=C(OC)C1=O`, for which the Activity is 86%.
With `CCCCCCCCCCC1=C(C)C(=O)C(OC)=C(OC)C1=O` [DECYLUBIQUINONE], the Activity is listed as 78%.

A further assay has as its system CCRF-CEM. The assay can be described thus: Antioxidant activity in human CEM cells assessed as suppression of diethyl maleate-induced ROS production at 2.5 uM incubated for 16 hrs prior to diethyl maleate challenge measured after 1 hr by DCFH-DA staining-based flow cytometric analysis relative to untreated control. In kind it is functional. Put shortly: (§3)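 CEM cells (5 × 10⁵ in 1 mL) preincubated with compound 16 h at 37 °C, 5% CO₂; then 5 mM DEM for 1 h. Cells washed in PBS and loaded with 10 µM DCFH-DA for 25 min at 37 °C in the dark, then washed twice. Read by flow cytometry, 488 nm excitation, FL1-H 530 nm channel, 10,000 events after debris gating.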
In the case of `COC1=C(OC)C(=O)C(CCCCCCCCC(C)(C)C)=C(C)C1=O`, the Activity is given as 100%.
As for `CCCCCCCCCCCCCCCC1=C(C)C(=O)C(OC)=C(OC)C1=O`, the Activity turned out to be 100%.
Regarding `CCCCCCCCCCC1=C(C)C(=O)C(OC)=C(OC)C1=O` [DECYLUBIQUINONE], the Activity was determined as 95%.

The subject of another assay is CCRF-CEM. Briefly: Antioxidant activity in human CEM cells assessed as suppression of diethyl maleate-induced ROS production at 1 uM incubated for 16 hrs prior to diethyl maleate challenge measured after 1 hr by DCFH-DA staining-based flow cytometric analysis relative to untreated control. In kind it is functional. Put shortly: as §3
With `COC1=C(OC)C(=O)C(CCCCCCCCC(C)(C)C)=C(C)C1=O`, the Activity was determined as 88%.
As to `CCCCCCCCCCCCCCCC1=C(C)C(=O)C(OC)=C(OC)C1=O`, the Activity worked out at 100%.
Consider `CCCCCCCCCCC1=C(C)C(=O)C(OC)=C(OC)C1=O` [DECYLUBIQUINONE], for which the Activity is recorded as 80%.

Tested on in another assay: not listed separately
The assay can be described thus: Effect on cellular respiration in rat RGC5 cells assessed as increase in mitochondrial oxygen consumption at 10 uM after 24 hrs by fluorescence assay relative to vehicle-treated control. In kind it is functional. In short, it runs like this:
(§4)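 RGC-5 cells (DMEM, 10% FBS, phenol-red free) at 70,000 per well in 384-well oxygen biosensor plates, allowed to attach 20–30 min. Compounds added from DMSO stock via PBS dilution, final 3 or 10 µM, 0.1% DMSO. Six vehicle and six FCCP wells per plate. Incubated at 37 °C, 5% CO₂ for 1.5 or 24 h. Fluorescence read at 485/630 nm and expressed as fold change over vehicle at each time point. Two-tailed t test.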
As for `COC1=C(OC)C(=O)C(CCCCCCCCC(C)(C)C)=C(C)C1=O`, the “fold change (FC)” value turned out to be 1.16.
`CCCCCCCCCCCCCCCC1=C(C)C(=O)C(OC)=C(OC)C1=O`: the “fold change (FC)” value is given as 1.52.
`CCCCCCCCCCC1=C(C)C(=O)C(OC)=C(OC)C1=O` [DECYLUBIQUINONE]: the “fold change (FC)” value is 1.08.

Tested on in another assay: not listed separately
Briefly: Effect on cellular respiration in rat RGC5 cells assessed as increase in mitochondrial oxygen consumption at 3 uM after 24 hrs by fluorescence assay relative to vehicle-treated control. In kind it is functional. Put shortly: as §4
For the molecule `COC1=C(OC)C(=O)C(CCCCCCCCC(C)(C)C)=C(C)C1=O`, the “fold change (FC)” value was 1.55.
As to `CCCCCCCCCCCCCCCC1=C(C)C(=O)C(OC)=C(OC)C1=O`, the “fold change (FC)” value turned out to be 1.49.
As for `CCCCCCCCCCC1=C(C)C(=O)C(OC)=C(OC)C1=O` [DECYLUBIQUINONE], the “fold change (FC)” value is 0.99.

Tested on in the next assay: not listed separately
Briefly: Effect on cellular respiration in rat RGC5 cells assessed as increase in mitochondrial oxygen consumption at 10 uM after 1.5 hrs by fluorescence assay relative to vehicle-treated control. In kind it is functional. Put shortly: as §4
As for `COC1=C(OC)C(=O)C(CCCCCCCCC(C)(C)C)=C(C)C1=O`, the “fold change (FC)” value is given as 1.05.
With `CCCCCCCCCCCCCCCC1=C(C)C(=O)C(OC)=C(OC)C1=O`, the “fold change (FC)” value worked out at 1.15.
`CCCCCCCCCCC1=C(C)C(=O)C(OC)=C(OC)C1=O` [DECYLUBIQUINONE]: the “fold change (FC)” value was found to be 1.2.

Tested on in another assay: not listed separately
The assay can be described thus: Effect on cellular respiration in rat RGC5 cells assessed as increase in mitochondrial oxygen consumption at 3 uM after 1.5 hrs by fluorescence assay relative to vehicle-treated control. The assay is classed as functional. In short, it runs like this:
as §4
Turning to `COC1=C(OC)C(=O)C(CCCCCCCCC(C)(C)C)=C(C)C1=O`, the “fold change (FC)” value came to 1.08.
On to `CCCCCCCCCCCCCCCC1=C(C)C(=O)C(OC)=C(OC)C1=O`, for which the “fold change (FC)” value amounted to 1.14.
For the molecule `CCCCCCCCCCC1=C(C)C(=O)C(OC)=C(OC)C1=O` [DECYLUBIQUINONE], the “fold change (FC)” value was 1.19.

For the next assay, the species on record is Bos taurus. Briefly: Inhibition of NADH-ubiquinone oxidoreductase activity in bovine heart submitochondrial particles using coenzyme Q1 as substrate after 5 mins by spectrophotometric analysis relative to untreated control. Put shortly:
(§5)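 Twelve micrograms of bovine heart SMPs incubated 5 min at 39 °C with compound in 50 mM phosphate buffer, pH 7.4, with 0.25 M sucrose, 1 mM MgCl₂, antimycin A and 2 mM KCN. Reaction started with NADH and coenzyme Q₁ (each 50 µM). Decrease in NADH absorbance read at 340 nm. IC₅₀ and maximum achievable inhibition reported.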
With `COC1=C(OC)C(=O)C(CCCCCCCCC(C)(C)C)=C(C)C1=O`, the Imax was found to be 69%.

Target in the next assay: not listed separately
Briefly: Inhibition of NADH-ubiquinone oxidoreductase activity in bovine heart submitochondrial particles using coenzyme Q1 as substrate after 5 mins by spectrophotometric analysis. Set-up: species or system Bos taurus. Put shortly:
as §5
Molecule `COC1=C(OC)C(=O)C(CCCCCCCCC(C)(C)C)=C(C)C1=O` had a pIC50 of 4.83.
`CCCCCCCCCCCCCCCC1=C(C)C(=O)C(OC)=C(OC)C1=O` gave a pIC50 below 4.52.
For `CCCCCCCCCCC1=C(C)C(=O)C(OC)=C(OC)C1=O` [DECYLUBIQUINONE], the pIC50 was below 4.52.

For a further assay, the species on record is Bos taurus. Briefly: Inhibition of NADH oxidase in bovine heart submitochondrial particles at 10 uM after 5 mins by spectrophotometric analysis relative to untreated control. Also noted: scale not given: the % may be the effect or the level left. Put shortly: (§6)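 Bovine heart SMPs, stored in 0.25 M sucrose/10 mM Tris–HCl pH 7.4, were assayed at 30 µg protein/mL in 50 mM Hepes pH 7.5 with 5 mM MgCl₂ at 30 °C. SMPs pre-equilibrated with inhibitor for 5 min. NADH oxidation followed at 340 nm (ε 6.22 mM⁻¹ cm⁻¹). Initial rates taken from the linear trace and expressed relative to untreated control.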
In the case of `COC1=C(OC)C(=O)C(CCCCCCCCC(C)(C)C)=C(C)C1=O`, the activity was found to be 36.2%.
Same read-out and setting: the result for `CCCCCCCCCCCCCCCC1=C(C)C(=O)C(OC)=C(OC)C1=O` reads 59.7%; that for `CCCCCCCCCCC1=C(C)C(=O)C(OC)=C(OC)C1=O` [DECYLUBIQUINONE], 61.5%.

For the next assay, the species on record is Bos taurus. The assay can be described thus: Inhibition of NADH oxidase in bovine heart submitochondrial particles at 5 uM after 5 mins by spectrophotometric analysis relative to untreated control. Set-up: scale not given: the % may be the effect or the level left. In short, it runs like this: as §6
`COC1=C(OC)C(=O)C(CCCCCCCCC(C)(C)C)=C(C)C1=O` yielded an activity of 50.6%.
For the molecule `CCCCCCCCCCCCCCCC1=C(C)C(=O)C(OC)=C(OC)C1=O`, the activity came out at 66.3%.
`CCCCCCCCCCC1=C(C)C(=O)C(OC)=C(OC)C1=O` [DECYLUBIQUINONE] displayed an activity of 83.3%.

The species entered for a further assay is Bos taurus. The assay can be described thus: Inhibition of NADH oxidase in bovine heart submitochondrial particles at 1 uM after 5 mins by spectrophotometric analysis relative to untreated control. Also noted: scale not given: the % may be the effect or the level left. Put shortly:
as §6
The molecule `COC1=C(OC)C(=O)C(CCCCCCCCC(C)(C)C)=C(C)C1=O` showed an activity of 68.3%.
Consider `CCCCCCCCCCCCCCCC1=C(C)C(=O)C(OC)=C(OC)C1=O`, for which the activity stood at 85.2%.
With `CCCCCCCCCCC1=C(C)C(=O)C(OC)=C(OC)C1=O` [DECYLUBIQUINONE], the activity was found to be 93.5%.
